Assay results: ChEMBL document CHEMBL5357024, “MDM2 Antagonist Idasanutlin Reduces HDAC1/2 Abundance and Corepressor Partners but Not HDAC3” (ACS Med Chem Lett, 2024)

Experiments:
Assay type in all cases: cell-based
[1] = target: T1, E3 ubiquitin-protein ligase Mdm2/Histone deacetylase 2 (Homo sapiens) (UniProt Q00987+Q92769); assay: PROTAC activity at MDM2/HDAC2 in human HCT-116 cells assessed as decrease in HDAC2 abundance by measuring remaining activity at 10 uM measured after 24 hrs by Western blot analysis (reference value: 100%)
T1 sequence (Q00987 whole entry, looked up): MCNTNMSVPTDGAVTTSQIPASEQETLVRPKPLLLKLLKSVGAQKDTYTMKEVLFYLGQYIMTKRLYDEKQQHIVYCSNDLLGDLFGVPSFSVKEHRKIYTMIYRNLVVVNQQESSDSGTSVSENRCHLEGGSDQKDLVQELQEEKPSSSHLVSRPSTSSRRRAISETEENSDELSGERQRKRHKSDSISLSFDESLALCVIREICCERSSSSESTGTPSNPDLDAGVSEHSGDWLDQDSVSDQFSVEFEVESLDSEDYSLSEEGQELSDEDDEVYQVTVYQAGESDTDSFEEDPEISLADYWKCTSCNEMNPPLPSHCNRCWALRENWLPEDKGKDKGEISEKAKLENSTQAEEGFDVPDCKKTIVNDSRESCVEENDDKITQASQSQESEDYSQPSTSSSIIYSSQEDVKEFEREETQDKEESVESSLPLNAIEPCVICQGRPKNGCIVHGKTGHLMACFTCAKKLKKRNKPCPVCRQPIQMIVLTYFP
T1 sequence (Q92769 whole entry, looked up): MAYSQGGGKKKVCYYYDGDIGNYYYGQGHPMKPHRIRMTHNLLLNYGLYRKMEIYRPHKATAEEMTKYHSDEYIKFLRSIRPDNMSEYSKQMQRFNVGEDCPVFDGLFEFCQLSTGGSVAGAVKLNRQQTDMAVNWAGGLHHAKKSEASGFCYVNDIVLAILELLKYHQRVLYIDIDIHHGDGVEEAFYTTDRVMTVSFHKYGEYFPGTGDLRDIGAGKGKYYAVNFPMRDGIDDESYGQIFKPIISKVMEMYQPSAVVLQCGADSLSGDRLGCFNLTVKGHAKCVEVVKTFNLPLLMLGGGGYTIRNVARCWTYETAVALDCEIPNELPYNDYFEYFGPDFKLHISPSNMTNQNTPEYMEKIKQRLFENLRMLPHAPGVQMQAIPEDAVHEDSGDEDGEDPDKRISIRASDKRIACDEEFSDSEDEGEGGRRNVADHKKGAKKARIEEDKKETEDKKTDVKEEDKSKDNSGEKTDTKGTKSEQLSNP
Method in brief: (§1)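 HCT116 cells seeded in six-well plates for 24 h, then exposed 24 h to compound (0.01–10 μM) or DMSO in fresh medium. Lysis in Tris-HCl/NaCl/NP-40/Triton X-100 with protease inhibitor. Bradford-normalised 30 μg protein per lane. Quantitative Western blot used specific HDAC1, HDAC2, HDAC3, LSD1 or Sin3a antibodies with IRDye secondaries. Abundance compared with DMSO, n = 2 replicates.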

[2] = target: T1, E3 ubiquitin-protein ligase Mdm2/Histone deacetylase 2 (Homo sapiens); assay: PROTAC activity at MDM2/HDAC2 in human HCT-116 cells assessed as induction of HDAC2 degradation by Western blot analysis; conditions: dose 0.01-10 µM
[3] = target: T2, E3 ubiquitin-protein ligase Mdm2/Histone deacetylase 1 (Homo sapiens) (UniProt Q00987+Q13547); assay: PROTAC activity at MDM2/HDAC1 in human HCT-116 cells assessed as decrease in HDAC1 abundance by measuring remaining activity at 0.025 uM measured after 24 hrs by Western blot analysis (reference value: 100%); method in brief: as §1
T2 sequence (Q00987 whole entry, looked up): as the sequence (Q00987 whole entry, looked up) above
T2 sequence (Q13547 whole entry, looked up): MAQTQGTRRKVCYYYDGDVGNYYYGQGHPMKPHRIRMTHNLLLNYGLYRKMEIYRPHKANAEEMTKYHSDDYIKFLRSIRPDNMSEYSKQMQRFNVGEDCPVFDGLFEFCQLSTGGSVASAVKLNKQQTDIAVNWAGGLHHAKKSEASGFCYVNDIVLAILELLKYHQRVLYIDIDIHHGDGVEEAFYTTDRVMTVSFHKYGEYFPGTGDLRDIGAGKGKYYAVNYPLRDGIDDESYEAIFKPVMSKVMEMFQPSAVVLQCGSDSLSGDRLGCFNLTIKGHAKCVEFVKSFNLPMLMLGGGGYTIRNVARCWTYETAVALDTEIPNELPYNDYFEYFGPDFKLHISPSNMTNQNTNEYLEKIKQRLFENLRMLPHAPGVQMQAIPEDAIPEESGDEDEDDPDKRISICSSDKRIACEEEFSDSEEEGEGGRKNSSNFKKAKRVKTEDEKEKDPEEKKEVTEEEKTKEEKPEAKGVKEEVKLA

[4] = target: T2, E3 ubiquitin-protein ligase Mdm2/Histone deacetylase 1 (Homo sapiens); assay: PROTAC activity at MDM2/HDAC1 in human HCT-116 cells assessed as decrease in HDAC1 abundance by measuring remaining activity at 0.25 uM measured after 24 hrs by Western blot analysis (reference value: 100%); method in brief: as §1
[5] = target: T2, E3 ubiquitin-protein ligase Mdm2/Histone deacetylase 1 (Homo sapiens); assay: PROTAC activity at MDM2/HDAC1 in human HCT-116 cells assessed as decrease in HDAC1 abundance by measuring remaining activity at 0.5 uM measured after 24 hrs by Western blot analysis (reference value: 100%); method in brief: as §1
[6] = target: T2, E3 ubiquitin-protein ligase Mdm2/Histone deacetylase 1 (Homo sapiens); assay: PROTAC activity at MDM2/HDAC1 in human HCT-116 cells assessed as decrease in HDAC1 abundance by measuring remaining activity at 2.5 uM measured after 24 hrs by Western blot analysis (reference value: 100%); method in brief: as §1
[7] = target: T1, E3 ubiquitin-protein ligase Mdm2/Histone deacetylase 2 (Homo sapiens); assay: PROTAC activity at MDM2/HDAC2 in human HCT-116 cells assessed as decrease in HDAC2 abundance by measuring remaining activity at 0.01 uM measured after 24 hrs by Western blot analysis (reference value: 100%); method in brief: as §1
[8] = target: T3, E3 ubiquitin-protein ligase Mdm2/Histone deacetylase 3 (Homo sapiens) (UniProt Q00987+O15379); assay: PROTAC activity at MDM2/HDAC3 in human HCT-116 cells assessed as reduction in HDAC3 abundance by measuring remaining activity at 0.01 uM measured after 24 hrs by Western blot analysis; method in brief: as §1
T3 sequence (O15379 whole entry, looked up): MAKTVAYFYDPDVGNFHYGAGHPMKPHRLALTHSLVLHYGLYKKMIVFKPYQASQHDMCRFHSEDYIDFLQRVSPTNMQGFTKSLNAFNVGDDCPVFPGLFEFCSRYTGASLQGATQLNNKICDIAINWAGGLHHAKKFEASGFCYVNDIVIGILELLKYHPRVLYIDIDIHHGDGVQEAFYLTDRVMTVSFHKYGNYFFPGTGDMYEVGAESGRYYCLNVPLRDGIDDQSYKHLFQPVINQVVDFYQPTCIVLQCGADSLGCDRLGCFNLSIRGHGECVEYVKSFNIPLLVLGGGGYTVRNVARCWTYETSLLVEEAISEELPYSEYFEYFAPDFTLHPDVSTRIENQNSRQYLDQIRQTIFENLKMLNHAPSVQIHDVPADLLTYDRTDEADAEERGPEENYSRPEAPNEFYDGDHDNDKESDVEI
T3 sequence (Q00987 whole entry, looked up): as the sequence (Q00987 whole entry, looked up) above

[9] = target: T3, E3 ubiquitin-protein ligase Mdm2/Histone deacetylase 3 (Homo sapiens); assay: PROTAC activity at MDM2/HDAC3 in human HCT-116 cells assessed as reduction in HDAC3 abundance by measuring remaining activity at 0.025 uM measured after 24 hrs by Western blot analysis; method in brief: as §1
[10] = target: T4, Paired amphipathic helix protein Sin3a (Homo sapiens) (UniProt Q96ST3); assay: Induction of SIN3A degradation in human HCT-116 cells assessed as reduction in SIN3A abundance by measuring remaining activity at 0.1 uM measured after 24 hrs by Western blot analysis (reference value: 100%); method in brief: as §1
T4 sequence (whole entry): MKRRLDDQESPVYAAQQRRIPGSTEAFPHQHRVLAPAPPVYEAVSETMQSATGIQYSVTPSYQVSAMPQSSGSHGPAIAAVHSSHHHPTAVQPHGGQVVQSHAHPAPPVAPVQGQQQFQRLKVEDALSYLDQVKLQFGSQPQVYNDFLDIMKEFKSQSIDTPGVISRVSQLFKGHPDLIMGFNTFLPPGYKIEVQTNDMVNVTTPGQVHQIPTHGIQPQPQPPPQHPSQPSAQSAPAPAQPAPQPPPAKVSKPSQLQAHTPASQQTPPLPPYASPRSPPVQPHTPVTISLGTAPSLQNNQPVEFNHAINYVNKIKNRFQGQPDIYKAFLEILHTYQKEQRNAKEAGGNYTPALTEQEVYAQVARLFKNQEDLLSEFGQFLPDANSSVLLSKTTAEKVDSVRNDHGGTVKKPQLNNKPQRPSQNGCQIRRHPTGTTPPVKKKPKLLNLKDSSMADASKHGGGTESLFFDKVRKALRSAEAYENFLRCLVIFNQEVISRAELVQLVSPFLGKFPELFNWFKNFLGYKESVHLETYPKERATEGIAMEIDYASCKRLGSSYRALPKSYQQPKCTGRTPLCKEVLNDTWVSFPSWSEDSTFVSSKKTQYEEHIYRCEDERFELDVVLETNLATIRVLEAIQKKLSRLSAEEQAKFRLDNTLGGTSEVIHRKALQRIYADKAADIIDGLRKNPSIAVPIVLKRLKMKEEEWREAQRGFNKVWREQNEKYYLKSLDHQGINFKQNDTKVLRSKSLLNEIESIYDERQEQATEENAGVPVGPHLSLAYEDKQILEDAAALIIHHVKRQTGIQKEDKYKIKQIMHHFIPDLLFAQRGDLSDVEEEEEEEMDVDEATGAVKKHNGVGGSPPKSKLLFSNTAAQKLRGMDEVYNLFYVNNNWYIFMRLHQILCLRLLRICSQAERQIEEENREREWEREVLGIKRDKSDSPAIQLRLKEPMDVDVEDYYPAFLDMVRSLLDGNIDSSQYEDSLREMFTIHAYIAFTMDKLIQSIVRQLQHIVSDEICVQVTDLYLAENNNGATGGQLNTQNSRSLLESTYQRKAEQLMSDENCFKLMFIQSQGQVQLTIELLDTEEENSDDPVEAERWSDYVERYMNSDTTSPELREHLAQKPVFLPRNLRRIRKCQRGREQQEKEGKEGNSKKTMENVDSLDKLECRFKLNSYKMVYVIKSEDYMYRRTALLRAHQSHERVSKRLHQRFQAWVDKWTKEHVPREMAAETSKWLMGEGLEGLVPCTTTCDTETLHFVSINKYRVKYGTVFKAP

[11] = target: Lysine-specific histone demethylase 1A (Homo sapiens) (UniProt O60341); assay: Induction of LSD1 degradation in human HCT-116 cells assessed as reduction in LSD1 abundance by measuring remaining activity at 0.5 uM measured after 24 hrs by Western blot analysis (reference value: 100%); method in brief: as §1
[12] = target: Lysine-specific histone demethylase 1A (Homo sapiens) (UniProt O60341); assay: Induction of LSD1 degradation in human HCT-116 cells assessed as reduction in LSD1 abundance by measuring remaining activity at 2.5 uM measured after 24 hrs by Western blot analysis (reference value: 100%); method in brief: as §1

For `COc1cc(C(=O)NCCOCCOCCOCCOCCC(=O)Nc2ccc(C(=O)Nc3ccccc3N)cc2)ccc1NC(=O)[C@@H]1N[C@@H](CC(C)(C)C)[C@](C#N)(c2ccc(Cl)cc2F)[C@H]1c1cccc(Cl)c1F`, the Activity [1] was 54%, the Activity [2] was “Dose-Dependent Effect” and the Activity [3] was 94%. The Activity [4] was 70%, the Activity [5] was 67% and the Activity [6] was 39%. It also gave an Activity [7] of 97%, an Activity [8] of 98% and an Activity [9] of 100%. The Activity [10] was 99%, the Activity [11] was 86% and the Activity [12] was 73%.
